In ChEMBL document CHEMBL1806447, “Semi-synthesis and antitumor activity of 6-isomers of 5, 8-O-dimethyl acylshikonin derivatives” (Eur J Med Chem, 2011) one finds IC50, Activity and inhibition in vivo data, which are given here for 25 compounds.

One data set concerns L929. Description: Cytotoxicity against mouse L929 cells after 24 hrs by MTT assay. The settings on record: L929, 24 h. Type of data set: cell-based. The procedure, abridged:
(§1)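 Seeded at 5.0 × 10⁴ cells/mL and cultured 24 h, then exposed 24 h to serial dilutions made from a DMSO solution. MTT (5 mg/mL) added for 4 h, formazan dissolved in DMSO, A570 read. IC50 taken by linear regression of concentration-response curves; mean of at least three independent experiments.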
(In general: Formazan colour is commonly taken as a measure of viable cells.)

The subject of the next data set is HCT-15. Description: Antitumor activity against human HCT15 cells after 24 hrs by MTT assay. Type of data set: functional, cell-based. The settings on record: HCT-15, 24 h. In short, it runs like this:
as §1

Another data set has as its system MDA-MB-231. The data set is described as follows: Antitumor activity against human MDA-MB-231 cells after 24 hrs by MTT assay. As to conditions: MDA-MB-231, 24 h. The format is functional, cell-based. In short, it runs like this:
as §1

For the next data set, the system named is CNE. Description: Antitumor activity against human CNE cells after 24 hrs by MTT assay. The format is functional, cell-based. In short, it runs like this: as §1
A further data set relates to MCF7. The data set is described as follows: Antitumor activity against human MCF7 cells after 24 hrs by MTT assay. The format is functional, cell-based. The settings on record: MCF7, 24 h. In short, it runs like this:
as §1

Data set [1] can be described thus: Cytotoxicity against human HSF cells after 24 hrs by MTT assay. Type of data set: cell-based. The procedure, abridged:
as §1

Another data set deals with K562. The data set is described as follows: Antitumor activity against human K562 cells after 24 hrs by MTT assay. The format is functional, cell-based. The settings on record: K562, 24 h. The procedure, abridged:
as §1

A further data set has as its system Mus musculus. The data set is described as follows: Toxicity in KM mouse harboring mouse S180 cells xenograft assessed as body weight change at 25 mg/kg, ip administered qd for 9 days measured on 10th day (reference value: +39.1%). Type of data set: organism-based, CCRF S-180. On the set-up: dose 25 mg/kg, route intraperitoneal. The settings on record: in vivo, 216 h. The procedure, abridged:
(§2)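 S-180 sarcoma cells (2 × 10⁶ in 0.2 ml saline) injected subcutaneously at the femur of male SPF KM mice, seven weeks old, 18–22 g; groups of 10. Dosing began 24 h later, i.p. once daily for 9 days, in 0.5% DMSO/1% Tween 80 diluted with saline; controls received vehicle. Body weight followed; tumors excised and weighed on day 10. Inhibition = (control − treated mean tumor weight)/control × 100%.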

Data set [2] has as its system CCRF S-180. The data set is described as follows: Antitumor activity against mouse S180 cells xenografted in KM mouse assessed as decrease in tumor weight at 25 mg/kg, ip administered qd for 9 days measured on 10th day (reference value: 2.07+/- 0.42g). The format is functional. The settings on record: route intraperitoneal. In short, it runs like this:
as §2

The test system of data set [3] is CCRF S-180. Description: Antitumor activity against mouse S180 cells xenografted in KM mouse assessed as tumor weight inhibition rate at 25 mg/kg, ip administered qd for 9 days measured on 10th day. Type of data set: functional. The settings on record: CCRF S-180, ip, 216 h, route intraperitoneal. The procedure, abridged:
as §2

One may read the IC50 as the point on the concentration scale where inhibition reaches its midpoint. Read a low IC50 as greater potency. With `COc1ccc(OC)c2c1C(=O)C=C([C@@H](CC=C(C)C)OC(C)=O)C2=O`, the IC50 is above 100 µM in the data set with L929, 29.6 µM in the data set with HCT-15, 7.2 µM in the data set with MDA-MB-231 and 23.1 µM in the data set with CNE.

As to `COc1cc([C@@H](CC=C(C)C)OC(=O)c2ccoc2)c(OC)c2c1C(=O)C=CC2=O`, the concentration for half-maximal inhibition (IC50) in the data set with MCF7 is 1.3 µM; in data set [1] it was above 100 µM; with MDA-MB-231, 0.4 µM.

On to `COc1cc([C@@H](CC=C(C)C)OC(C)=O)c(OC)c2c1C(=O)C=CC2=O`, for which the 50% inhibitory concentration (IC50) in the data set on MCF7 is 4.9 µM; in the data set on L929 it was above 100 µM; with K562, 15.3 µM; in data set [1], above 100 µM; with HCT-15, 19.3 µM; in the data set with MDA-MB-231, 3.4 µM. This compound also showed an IC50 with CNE of 58 µM.

As to `CCC(=O)O[C@H](CC=C(C)C)c1cc(OC)c2c(c1OC)C(=O)C=CC2=O`, the figures for the IC50 (with MCF7; in data set [1]; with MDA-MB-231) were 6.2 µM, 78.6 µM and 2.5 µM, respectively.

Turning to `CCCC(=O)O[C@H](CC=C(C)C)c1cc(OC)c2c(c1OC)C(=O)C=CC2=O`, the IC50 in the data set on MCF7 came out at 5.1 µM; in data set [1] it was 86.3 µM; in the data set on MDA-MB-231, 4.3 µM.

Regarding `COc1cc([C@@H](CC=C(C)C)OC(=O)C(C)C)c(OC)c2c1C(=O)C=CC2=O`, the figures for the IC50 (with MCF7; in [1]; in the data set on MDA-MB-231) were 3.7 µM, 69.3 µM and 2.8 µM, respectively.

`C/C=C/C(=O)O[C@H](CC=C(C)C)c1cc(OC)c2c(c1OC)C(=O)C=CC2=O`: the half-maximal inhibitory concentration (IC50) came out at 3.3 µM with MCF7, 74.9 µM in [1] and 1.5 µM in the data set on MDA-MB-231.

As to `CCC(C)C(=O)O[C@H](CC=C(C)C)c1cc(OC)c2c(c1OC)C(=O)C=CC2=O` (stereo partly specified), the results for the half-maximal inhibitory concentration (IC50) (with MCF7; in data set [1]; in the data set with MDA-MB-231) were 4.5 µM, 93.6 µM and 5.9 µM, respectively.

With `COc1cc([C@@H](CC=C(C)C)OC(=O)c2ccccc2)c(OC)c2c1C(=O)C=CC2=O`, the half-inhibitory concentration (IC50) in the data set with MCF7 is 6.7 µM; in [1], above 100 µM; with MDA-MB-231, 2.2 µM.

On to `COc1cc([C@@H](CC=C(C)C)OC(=O)CCc2ccccc2)c(OC)c2c1C(=O)C=CC2=O`, for which the IC50 in the data set on MCF7 was 5.9 µM; in data set [1] it was above 100 µM; in the data set with MDA-MB-231, 3.7 µM.

Take `COc1cc([C@@H](CC=C(C)C)OC(=O)/C=C/c2ccccc2)c(OC)c2c1C(=O)C=CC2=O`: the half-maximal inhibitory concentration (IC50) is 3.9 µM in the data set on MCF7, above 100 µM in data set [1] and 2.4 µM in the data set with MDA-MB-231.

Regarding `COc1cc([C@@H](CC=C(C)C)OC(=O)c2ccc([N+](=O)[O-])cc2)c(OC)c2c1C(=O)C=CC2=O`, the concentration for half-maximal inhibition (IC50) in the data set with MCF7 is 15.2 µM; in data set [1], above 100 µM; with MDA-MB-231 it was 16.8 µM.

In the case of `COc1ccc(C(=O)O[C@H](CC=C(C)C)c2cc(OC)c3c(c2OC)C(=O)C=CC3=O)cc1`, the IC50 in the data set on MCF7 came to 8.3 µM; in data set [1], 88.3 µM; in the data set on MDA-MB-231 it was 1.4 µM.

Regarding `COc1ccccc1C(=O)O[C@H](CC=C(C)C)c1cc(OC)c2c(c1OC)C(=O)C=CC2=O`, the IC50 in the data set on MCF7 was 21.3 µM; in data set [1] it was above 100 µM; in the data set on MDA-MB-231, 4.4 µM.

In the case of `COc1ccc(CC(=O)O[C@H](CC=C(C)C)c2cc(OC)c3c(c2OC)C(=O)C=CC3=O)cc1`, the IC50 in the data set with MCF7 was 5.5 µM; in data set [1], above 100 µM; in the data set with MDA-MB-231 it was 2.3 µM.

As to `COc1ccc(/C=C/C(=O)O[C@H](CC=C(C)C)c2cc(OC)c3c(c2OC)C(=O)C=CC3=O)cc1OC`, the IC50 with MCF7 was 7.7 µM; in data set [1], above 100 µM; in the data set with MDA-MB-231, 5 µM.

Regarding `COc1cc([C@@H](CC=C(C)C)OC(=O)c2ccco2)c(OC)c2c1C(=O)C=CC2=O`, the 50% inhibitory concentration (IC50) in the data set with MCF7 is 2.7 µM; in data set [1], above 100 µM; in the data set on MDA-MB-231 it was 1.3 µM.

As to `COc1cc([C@@H](CC=C(C)C)OC(=O)C2CCCO2)c(OC)c2c1C(=O)C=CC2=O` (stereo partly specified), the 50% inhibitory concentration (IC50) with MCF7 is 2.5 µM; with L929, above 100 µM; in the data set with K562 it was 11.2 µM; in data set [1], above 100 µM; in the data set with HCT-15, 18.6 µM; in the data set with MDA-MB-231, 0.6 µM. The same compound yielded a concentration for half-maximal inhibition (IC50) in the data set with CNE of 20.6 µM.

As to `COc1cc([C@@H](CC=C(C)C)OC(=O)C2CCOC2)c(OC)c2c1C(=O)C=CC2=O` (stereo partly specified), the IC50 in the data set with MCF7 was 1.1 µM; in data set [1], 69.4 µM; with MDA-MB-231, 0.2 µM.

Turning to `COc1cc([C@@H](CC=C(C)C)OC(=O)c2cccnc2)c(OC)c2c1C(=O)C=CC2=O`, the concentration for half-maximal inhibition (IC50) in the data set with MCF7 was determined as 17.4 µM; in [1], 91.7 µM; with MDA-MB-231, 6 µM.

Consider `COc1cc([C@@H](CC=C(C)C)OC(=O)c2ccncc2)c(OC)c2c1C(=O)C=CC2=O`, for which the IC50 in the data set with MCF7 is 6.3 µM; in [1] it was above 100 µM; with MDA-MB-231, 1.2 µM.

On to `COc1cc([C@H](O)CC=C(C)C)c(OC)c2c1C(=O)C=CC2=O`, for which the IC50 in the data set with MCF7 was found to be 9.2 µM; in data set [1], 79.6 µM; with MDA-MB-231, 4.1 µM.

On to `COc1ccc(OC)c2c1C(=O)C=C([C@@H](CC=C(C)C)OC(=O)C1CCCO1)C2=O` (stereo partly specified), for which the half-inhibitory concentration (IC50) with L929 was above 100 µM; in the data set on HCT-15, 12.7 µM; in the data set with MDA-MB-231, 2.1 µM; in the data set on CNE, 16.5 µM.

The inhibition in vivo is the drop in the measured response relative to a control, in per cent. Regarding `O=c1[nH]cc(F)c(=O)[nH]1` [FLUOROURACIL], the Activity came to 34.7% in the data set with Mus musculus and 1.11 g in the data set on CCRF S-180 [2]. For the same compound, the inhibition in vivo at 25 mg/kg in the data set on CCRF S-180 [3] stood at 46.5%.

For the compound `CC(C)=CC[C@@H](O)C1=CC(=O)c2c(O)ccc(O)c2C1=O` [SHIKONIN], the 50% inhibitory concentration (IC50) with L929 was found to be 3.2 µM; in the data set on HCT-15, 7.3 µM; in the data set with MDA-MB-231, 6.6 µM; with CNE, 0.7 µM.
